From ChEMBL document CHEMBL1144493, “Synthesis and biological evaluation of dihydrofuran-fused perhydrophenanthrenes as a new anti-influenza agent having novel structural characteristic” (Bioorg Med Chem, 2007)
Active and inactive are the calls of the source. The calls are words filed in the database; no cut-off is given here.

What was measured:
Influenza A virus [1] = assay: Antiviral activity against influenza virus A virus A/PR/8/34 (H1N1) at 100 uM; format: functional, organism-based
Procedure, shortened: (§1)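 PBS-washed confluent MDCK monolayers were inoculated with virus in serum-free MEM and adsorbed for 45 min at room temperature. They were then cultured in agar medium with drug at 100 µM or 1% DMSO as control. Results are percent of control, mean ± SD of three experiments. Drug stocks were in DMSO, final DMSO <1%.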

Influenza B virus [2] = assay: Antiviral activity against influenza B virus B/Lee at 100 uM; format: functional, organism-based; procedure, shortened: as §1
Influenza B virus [3] = assay: Antiviral activity against influenza B virus B/Singapore/222/79 at 100 uM; format: functional; procedure, shortened: as §1
Influenza A virus [4] = assay: Inhibition of influenza A virus A/Aichi/2/68 proliferation in MDCK cells at 10 uM relative to control; format: functional; parameters: scale not given: the % may be the effect or the level left
Influenza A virus [5] = assay: Antiviral activity against influenza A virus A/USSR/92/77 (H1N1) at 100 uM; format: functional, organism-based; procedure, shortened: as §1
MDCK = assay: Cytotoxicity against MDCK cells at 100 uM by MTT assay; format: cell-based, Canis lupus familiaris; settings: dog
Procedure, shortened: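 Subconfluent MDCK cells (10⁴ cells/well) were exposed for 24 h to compound at 100 or 200 µM in MEM with 2% FBS; control was 1% DMSO. MTT was then added and OD read at 570 nm. Values are mean ± SD of three measurements.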

Influenza A virus [6] = assay: Antiviral activity against influenza A virus A/NWS/33 (H1N1) at 100 uM; format: functional, organism-based; procedure, shortened: as §1
Influenza A virus [7] = assay: Anti-influenza activity against influenza A virus A/Aichi/2/68 in MDCK cells administered at 100 uM within 1 hrs post infection; format: functional, organism-based
Procedure, shortened: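 MDCK cells were infected with A/Aichi/2/68 (H3N2) under drug-free conditions and then given drug at 100 µM after delays of 0–10 h at 37 °C. The paper describes a one-step growth design at MOI 5 PFU/cell with 1-h drug treatment. Virus yield was measured by plaque titration after 24 h total, as % of 1% DMSO control, mean ± SD of three experiments.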

Influenza A virus [8] = assay: Inhibition of influenza A virus A/Aichi/2/68 virus proliferation in MDCK cells; format: functional, organism-based

Compound	Activity (Influenza A virus [1])	Activity (Influenza B virus [2])	Activity (Influenza B virus [3])	Activity (Influenza A virus [4])	Activity (Influenza A virus [5])	Activity (MDCK)	Activity (Influenza A virus [6])	Activity (Influenza A virus [7])	Activity (Influenza A virus [8])
N#C[C@]12CCC3(OCCO3)C3=CO[C@H](Cc4cc(OC(F)(F)F)ccc41)[C@@H]32	Active	Active	Active	30%	Active	Not Active	Active	Active	Dose-dependent effect
CC(C)C(Oc1ccc2c(c1)C[C@H]1OC=C3[C@H]1[C@@]2(C#N)CCCC31OCCO1)(C(C)C)C(C)C	Active	Active	Active	30%	Active	Not Active	Active		Dose-dependent effect
